From ChEMBL document CHEMBL1128230, “5'-[4-(Pivaloyloxy)-1,3,2-dioxaphosphorinan-2-yl]-2'-deoxy-5-fluorouridine: a membrane-permeating prodrug of 5-fluoro-2'-deoxyuridylic acid (FdUMP)” (J Med Chem, 1995)

What was measured:
Mus musculus [1] = experiment: Percentage increase in life span of treated mice implanted intraperitoneally with P-388 leukemia sensitive cells compared with controls at a dose of 100 mg/kg.; type: functional; settings: P388, ip, route intraperitoneal
Outline: (§1)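 Male BDF1 mice (six per group, average 22 g) inoculated ip with 1 × 10^6 P-388 cells, wild-type or FU-resistant subline, on day 0. Drugs given ip daily for 5 consecutive days starting 24 h after implantation, in 0.9% saline or Emulphor 620 vehicle; followed until death. Median survival of treated (T) vs saline controls (C); % ILS = (T/C − 1) × 100; body weight change recorded.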

Mus musculus [2] = experiment: Percentage increase in life span of treated mice implanted intraperitoneally with P-388 leukemia sensitive cells compared with controls at a dose of 150 mg/kg.; type: functional; settings: P388, ip, route intraperitoneal; outline: as §1
Mus musculus [3] = experiment: Percentage increase in life span of treated mice implanted intraperitoneally with P-388 leukemia sensitive cells compared with controls at a dose of 67 mg/kg.; type: functional; settings: P388, ip, route intraperitoneal; outline: as §1
Mus musculus [4] = experiment: Median survival time of […] implanted intraperitoneally with P-388 leukemia sensitive cells at a dose of 100 mg/kg.; type: functional; settings: route intraperitoneal
Mus musculus [5] = experiment: Median survival time of 15 mice implanted intraperitoneally with P-388 leukemia sensitive cells at a dose of 150 mg/kg.; type: functional; settings: route intraperitoneal
Mus musculus [6] = experiment: Median survival time of 15 mice implanted intraperitoneally with P-388 leukemia sensitive cells at a dose of 67 mg/kg.; type: functional; settings: route intraperitoneal
Mus musculus [7] = experiment: Percentage increase in life span of treated mice implanted intraperitoneally with P-388 leukemia resistant cells compared with controls at a dose of 100 mg/kg.; type: functional; settings: P388, ip, route intraperitoneal; outline: as §1
Mus musculus [8] = experiment: Percentage increase in life span of treated mice implanted intraperitoneally with P-388 leukemia resistant cells compared with controls at a dose of 150 mg/kg.; type: functional; settings: P388, ip, route intraperitoneal; outline: as §1
Mus musculus [9] = experiment: Median survival time of […] implanted intraperitoneally with P-388 leukemia resistant cells at a dose of 100 mg/kg.; type: functional; settings: route intraperitoneal
Mus musculus [10] = experiment: Median survival time of […] implanted intraperitoneally with P-388 leukemia resistant cells at a dose of 150 mg/kg.; type: functional; settings: route intraperitoneal
Mus musculus [11] = experiment: Median survival time of […] implanted intraperitoneally with P-388 leukemia resistant cells at a dose of 67 mg/kg.; type: functional; settings: route intraperitoneal
Mus musculus [12] = experiment: Average percentage weight change on day 5 in mice implanted intraperitoneally with P-388 leukemia sensitive cells at a dose of 150 mg/kg.; type: functional; settings: route intraperitoneal
Outline: (§2)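 Male BDF1 mice, six per group, average weight 22 g; 1 × 10^6 P-388 cells (FU-sensitive P-388/0 or FU-resistant P-388/FU) inoculated ip on day 0. Dosing ip daily for 5 consecutive days starting 24 h after implantation. Saline vehicle for FU and FUdR; Emulphor 620 formulation for the prodrug. Followed until death. % ILS = (T/C − 1) × 100 from median survival versus saline-treated controls.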

Mus musculus [13] = experiment: Average percentage weight change on day 5 in mice implanted intraperitoneally with P-388 leukemia sensitive cells at a dose of 67 mg/kg.; type: functional; settings: route intraperitoneal; outline: as §2
Mus musculus [14] = experiment: Average percentage weight change on day 5 in mice implanted intraperitoneally with P-388 leukemia resistant cells at a dose of 100 mg/kg.; type: functional; settings: route intraperitoneal; outline: as §2
Mus musculus [15] = experiment: Average percentage weight change on day 5 in mice implanted intraperitoneally with P-388 leukemia resistant cells at a dose of 150 mg/kg.; type: functional; settings: route intraperitoneal; outline: as §2
Mus musculus [16] = experiment: Average percentage weight change on day 5 in mice implanted intraperitoneally with P-388 leukemia resistant cells at a dose of 67 mg/kg.; type: functional; settings: route intraperitoneal; outline: as §2
Mus musculus [17] = experiment: Average percentage weight change on day 5 in mice implanted intraperitoneally with P-388 leukemia sensitive cells at a dose of 100 mg/kg at a dose of 100 mg/kg.; type: functional; outline: as §2
Mus musculus [18] = experiment: Percentage increase in life span of treated mice implanted intraperitoneally with P-388 leukemia resistant cells compared with controls at a dose of 67 mg/kg.; type: functional; settings: P388, ip, route intraperitoneal; outline: as §1
CHO = experiment: Growth inhibitory activity against CHO cells in culture.; type: functional, cell-based; settings: Cricetulus griseus
Outline: (§3)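 CHO cells and FU-resistant CHO subline plated at about 200 cells per 35-mm dish and cloned with drug at 0, 0.5, 1.5, 5, 10, 50 and 100 µM for 7 days at 37 °C in humidified CO2. Clones fixed in 10% formaldehyde and stained with 0.1% crystal violet. Minimum inhibitory concentration is the lowest concentration giving colonies of fewer than 50 cells.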

CHO-FU = experiment: Growth inhibitory activity against CHO/FU cells in culture.; type: functional, cell-based; settings: Cricetulus griseus; outline: as §3
Mus musculus [19] = experiment: Percentage increase in life span of treated mice implanted intraperitoneally with P-388 leukemia sensitive cells compared with controls at a dose of 20 mg/kg.; type: functional; settings: P388, ip, route intraperitoneal; outline: as §1
Mus musculus [20] = experiment: Percentage increase in life span of treated mice implanted intraperitoneally with P-388 leukemia sensitive cells compared with controls at a dose of 30 mg/kg.; type: functional; settings: P388, ip, route intraperitoneal; outline: as §1
Mus musculus [21] = experiment: Median survival time of 15 mice implanted intraperitoneally with P-388 leukemia sensitive cells at a dose of 20 mg/kg.; type: functional; settings: route intraperitoneal
Mus musculus [22] = experiment: Median survival time of 15 mice implanted intraperitoneally with P-388 leukemia sensitive cells at a dose of 30 mg/kg.; type: functional; settings: route intraperitoneal; outline: as §1
Mus musculus [23] = experiment: Percentage increase in life span of treated mice implanted intraperitoneally with P-388 leukemia resistant cells compared with controls at a dose of 20 mg/kg.; type: functional; settings: P388, ip, route intraperitoneal; outline: as §1
Mus musculus [24] = experiment: Percentage increase in life span of treated mice implanted intraperitoneally with P-388 leukemia resistant cells compared with controls at a dose of 30 mg/kg.; type: functional; settings: P388, ip, route intraperitoneal; outline: as §1
Mus musculus [25] = experiment: Percentage increase in life span of treated mice implanted intraperitoneally with P-388 leukemia resistant cells compared with controls at a dose of 40 mg/kg.; type: functional; settings: P388, ip, route intraperitoneal; outline: as §1
Mus musculus [26] = experiment: Median survival time of 15 mice implanted intraperitoneally with P-388 leukemia resistant cells at a dose of 20 mg/kg.; type: functional; settings: route intraperitoneal
Mus musculus [27] = experiment: Median survival time of 15 mice implanted intraperitoneally with P-388 leukemia resistant cells at a dose of 30 mg/kg.; type: functional; settings: route intraperitoneal
Mus musculus [28] = experiment: Median survival time of 15 mice implanted intraperitoneally with P-388 leukemia resistant cells at a dose of 40 mg/kg.; type: functional; settings: route intraperitoneal
Mus musculus [29] = experiment: Average percentage weight change on day 5 in mice implanted intraperitoneally with P-388 leukemia sensitive cells at a dose of 20 mg/kg.; type: functional; settings: route intraperitoneal; outline: as §1
Mus musculus [30] = experiment: Average percentage weight change on day 5 in mice implanted intraperitoneally with P-388 leukemia sensitive cells at a dose of 30 mg/kg.; type: functional; settings: route intraperitoneal; outline: as §1
Mus musculus [31] = experiment: Average percentage weight change on day 5 in mice implanted intraperitoneally with P-388 leukemia resistant cells at a dose of 20 mg/kg.; type: functional; settings: route intraperitoneal; outline: as §1
Mus musculus [32] = experiment: Average percentage weight change on day 5 in mice implanted intraperitoneally with P-388 leukemia resistant cells at a dose of 30 mg/kg.; type: functional; settings: route intraperitoneal; outline: as §1
Mus musculus [33] = experiment: Average percentage weight change on day 5 in mice implanted intraperitoneally with P-388 leukemia resistant cells at a dose of 40 mg/kg.; type: functional; settings: route intraperitoneal; outline: as §1
Mus musculus [34] = experiment: Percentage increase in life span of treated mice implanted intraperitoneally with P-388 leukemia sensitive cells compared with controls for a dose of 100 mg/kg.; type: functional; settings: P388, ip, route intraperitoneal
Outline: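 Male BDF1 mice (six per group, about 22 g) inoculated ip with 1 × 10^6 P-388/0 leukemia cells on day 0. Drugs given ip daily for 5 consecutive days starting 24 h after implantation, in 0.9% saline or Emulphor 620 vehicle. Animals followed until death. %ILS = (T/C − 1) × 100 from median survival of treated versus saline-treated controls.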

Mus musculus [35] = experiment: Median survival time of […] implanted intraperitoneally with P-388 leukemia sensitive cells for a dose of 100 mg/kg.; type: functional; settings: route intraperitoneal
Mus musculus [36] = experiment: Percentage increase in life span of treated mice implanted intraperitoneally with P-388 leukemia resistant cells compared with controls for a dose of 100 mg/kg.; type: functional; settings: P388, ip, route intraperitoneal; outline: as §1
Mus musculus [37] = experiment: Median survival time of […] implanted intraperitoneally with P-388 leukemia resistant cells for a dose of 100 mg/kg.; type: functional; settings: route intraperitoneal
Mus musculus [38] = experiment: Average percentage weight change on day 5 in mice implanted intraperitoneally with P-388 leukemia sensitive cells for a dose of 100 mg/kg.; type: functional; settings: route intraperitoneal; outline: as §2
Mus musculus [39] = experiment: Average percentage weight change on day 5 in mice implanted intraperitoneally with P-388 leukemia resistant cells for a dose of 100 mg/kg.; type: functional; settings: route intraperitoneal; outline: as §2

O=c1[nH]c(=O)n([C@H]2C[C@H](O)[C@@H](CO)O2)cc1F [FLOXURIDINE]
ILS at 100 mg/kg (Mus musculus [1]): 73% | ILS at 150 mg/kg (Mus musculus [2]): 82% | ILS at 67 mg/kg (Mus musculus [3]): 45% | MST (Mus musculus [4]): 19 days | MST (Mus musculus [5]): 20 days | MST (Mus musculus [6]): 16 days | ILS at 100 mg/kg (Mus musculus [7]): 18% | ILS at 150 mg/kg (Mus musculus [8]): 18% | MST (Mus musculus [9]): 13 days | MST (Mus musculus [10]): 13 days | MST (Mus musculus [11]): 12 days | Weight change (Mus musculus [12]): -5% | Weight change (Mus musculus [13]): -2% | Weight change (Mus musculus [14]): -10% | Weight change (Mus musculus [15]): -10% | Weight change (Mus musculus [16]): -6% | Weight change (Mus musculus [17]): -4% | ILS at 67 mg/kg (Mus musculus [18]): 9%

C=CC=O [ACROLEIN]
IC50 (CHO): 50 µM | IC50 (CHO-FU): 50 µM

O=c1[nH]cc(F)c(=O)[nH]1 [FLUOROURACIL]
IC50 (CHO): 5 µM | IC50 (CHO-FU): 100 µM | ILS at 20 mg/kg (Mus musculus [19]): 45% | ILS at 30 mg/kg (Mus musculus [20]): 55% | MST (Mus musculus [21]): 16 days | MST (Mus musculus [22]): 17 days | ILS at 20 mg/kg (Mus musculus [23]): -9% | ILS at 30 mg/kg (Mus musculus [24]): -18% | ILS at 40 mg/kg (Mus musculus [25]): -18% | MST (Mus musculus [26]): 10 days | MST (Mus musculus [27]): 9 days | MST (Mus musculus [28]): 9 days | Weight change (Mus musculus [29]): -5% | Weight change (Mus musculus [30]): -15% | Weight change (Mus musculus [31]): -6% | Weight change (Mus musculus [32]): -15% | Weight change (Mus musculus [33]): -18%

O=S(=O)([O-])CCS.[Na+] [MESNA]
ILS at 100 mg/kg (Mus musculus [34]): 0% | MST (Mus musculus [35]): 11 days | ILS at 100 mg/kg (Mus musculus [36]): 0% | MST (Mus musculus [37]): 11 days | Weight change (Mus musculus [38]): 10% | Weight change (Mus musculus [39]): 12%
